ChEMBL document CHEMBL1152686, “Development and characterization of lysine based tripeptide analogues as inhibitors of Sir2 activity” (Bioorg Med Chem, 2009)
Calls of active or inactive are those of the source. The calls are words filed in the database; no cut-off is given here.

Tests used:
[1] = Noncompetitive inhibition of His-tagged Plasmodium falciparum Sir2 expressed in Escherichia coli measured by secondary plot of intercept versus inhibitor concentration in presence of saturating NAD+ levels by FRET assay
How it was run: (§1)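 His-tagged PfSir2 from E. coli, coupled FRET assay (acetyl-lysine EDANS–DABCYL peptide, trypsin cleavage after deacetylation), 37 °C. Initial velocities measured with one substrate varied, the other fixed at saturating level, at several fixed inhibitor levels. Parameters from non-linear regression. Lineweaver–Burk plots, plus secondary slope and intercept plots versus [I], fit linearly or by second-order polynomial. Two independently purified enzyme batches.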

[2] = Noncompetitive inhibition of His-tagged Plasmodium falciparum Sir2 expressed in Escherichia coli measured by primary plot of enzyme kinetics in presence of saturating NAD+ levels by FRET assay; how it was run: as §1
Plasmodium falciparum [3] = experiment: Antiplasmodial activity against Plasmodium falciparum 3D7 infected in human O+ erythrocytes assessed as inhibition of parasite growth in intraerythrocytic stage after 24 hrs by [3H]hypoxanthine incorporation assay; type: functional, organism-based
How it was run: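 P. falciparum 3D7 grown in human O+ erythrocytes at 5% hematocrit, RPMI 1640 with 10% human serum. Compound in DMSO, twofold serial dilutions from 400 to 0.2 µM. Wells at 2% parasitemia and 2% hematocrit, 37 °C in candle jar. After 24 h, 1.0 µCi [3H]hypoxanthine added per well for another 12 h. Filter-harvested counts; IC50 by interpolation from log plot. Done twice in duplicate.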

[4] = Competitive inhibition of His-tagged Plasmodium falciparum Sir2 expressed in Escherichia coli measured by primary plot of enzyme kinetics in presence of saturating acetylated peptide levels by FRET assay; how it was run: as §1
[5] = Competitive inhibition of His-tagged Plasmodium falciparum Sir2 expressed in Escherichia coli measured by secondary plot of slope versus inhibitor concentration in presence of saturating acetylated peptide levels by FRET assay; how it was run: as §1
[6] = Inhibition of His-tagged Plasmodium falciparum Sir2 expressed in Escherichia coli preincubated 5 min before substrate assay mixture addition by FRET assay
How it was run: (§2)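 Recombinant C-terminal His-tagged PfSir2 from E. coli BL21(DE3), Ni-NTA purified. Enzyme preincubated with inhibitor 5 min, then added to mix of 5 mM Tris-HCl pH 8.0, trichostatin A and trypsin with acetyl-lysine EDANS–DABCYL peptide. Deacetylation allows trypsin cleavage and a rise in fluorescence. Read at 37 °C on a spectrofluorimeter.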

[7] = biological target: T1, NAD-dependent protein deacetylase sirtuin-1 (Homo sapiens) (UniProt Q96EB6); experiment: Inhibition of human Sirt1
T1 sequence (whole entry): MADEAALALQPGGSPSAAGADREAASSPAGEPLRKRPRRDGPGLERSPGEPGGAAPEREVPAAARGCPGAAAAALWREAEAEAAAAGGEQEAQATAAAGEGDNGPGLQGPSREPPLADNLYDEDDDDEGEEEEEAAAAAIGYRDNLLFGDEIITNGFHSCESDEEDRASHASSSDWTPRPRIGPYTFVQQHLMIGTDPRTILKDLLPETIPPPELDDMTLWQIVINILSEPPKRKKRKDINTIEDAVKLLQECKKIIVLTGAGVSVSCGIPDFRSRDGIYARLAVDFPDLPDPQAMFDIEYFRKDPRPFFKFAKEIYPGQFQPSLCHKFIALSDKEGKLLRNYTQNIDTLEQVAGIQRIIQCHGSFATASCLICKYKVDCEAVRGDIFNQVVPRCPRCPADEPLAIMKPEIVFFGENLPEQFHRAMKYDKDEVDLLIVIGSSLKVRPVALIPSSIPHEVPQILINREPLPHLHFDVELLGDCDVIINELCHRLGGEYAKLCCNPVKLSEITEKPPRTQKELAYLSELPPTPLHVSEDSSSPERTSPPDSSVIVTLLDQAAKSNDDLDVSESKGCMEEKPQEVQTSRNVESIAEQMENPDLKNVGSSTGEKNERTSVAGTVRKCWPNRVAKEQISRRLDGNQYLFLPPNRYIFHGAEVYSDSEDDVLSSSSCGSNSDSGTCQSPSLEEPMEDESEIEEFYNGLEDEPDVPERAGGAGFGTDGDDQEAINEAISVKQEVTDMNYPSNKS

[8] = Noncompetitive inhibition of His-tagged Plasmodium falciparum Sir2 expressed in Escherichia coli measured by secondary plot of slope versus inhibitor concentration in presence of saturating NAD+ levels by FRET assay; how it was run: as §1
Plasmodium falciparum [9] = experiment: Inhibition of His-tagged Plasmodium falciparum Sir2 expressed in Escherichia coli at t500 uM preincubated 5 min before substrate assay mixture addition by FRET assay; how it was run: as §2

Row | Compound | IC50 [6] [µM] | inhibition (qualitative call) [7] | inhibition (Plasmodium falciparum [9]) | Ki [1] [µM] | Ki [2] [µM] | IC50 (Plasmodium falciparum [3]) [µM] | Ki [4] [µM] | Ki [5] [µM] | Ki [8] [µM]
1 | COC(=O)[C@@H](NC(=O)[C@H](CCCCNC(=O)OCc1cn([C@@H]2O[C@H]([C@@H]3COC(C)(C)O3)[C@@H]3OC(C)(C)O[C@@H]32)nn1)NC(=O)[C@H](Cc1ccccc1)NC(=O)OC(C)(C)C)C(C)C | 34 | Active | – | 125 | 122 | – | 58 | 62 | 90
2 | C#CCOC(=O)NCCCC[C@H](NC(=O)OC(C)(C)C)C(=O)N[C@H](C(=O)OC)C(C)C | – | – | inactive | – | – | – | – | – | –
3 | C#CCOC(=O)NCCCC[C@H](NC(=O)OC(C)(C)C)C(=O)O | – | – | inactive | – | – | – | – | – | –
4 | COC(=O)[C@@H](NC(=O)[C@H](CCCCNC(=O)OCc1cn([C@@H]2O[C@H](COC(C)=O)[C@H](OC(C)=O)[C@H](OC(C)=O)[C@H]2OC(C)=O)nn1)NC(=O)[C@H](Cc1ccccc1)NC(=O)OC(C)(C)C)C(C)C | 151 | Active | – | 193 | 154 | – | 85 | 80 | 172

Second part, led by results:

Row | IC50 [6] [µM] | inhibition (qualitative call) [7] | inhibition (Plasmodium falciparum [9]) | Compound | Ki [1] [µM] | Ki [2] [µM] | IC50 (Plasmodium falciparum [3]) [µM] | Ki [4] [µM] | Ki [5] [µM] | Ki [8] [µM]
5 | 23 | Active | – | COC(=O)[C@@H](NC(=O)[C@H](CCCCNC(=O)OCc1cn(C[C@H]2O[C@H](OC)[C@H](OC(C)=O)[C@@H](OC(C)=O)[C@@H]2OC(C)=O)nn1)NC(=O)[C@H](Cc1ccccc1)NC(=O)OC(C)(C)C)C(C)C | 119 | 134 | 9.8 | 60 | 60 | 90
6 | – | – | inactive | CC(=O)O[C@H]1C[C@H](n2cc(C)c(=O)[nH]c2=O)O[C@@H]1Cn1cc(COC(=O)NCCCC[C@H](NC(=O)OC(C)(C)C)C(=O)OCc2ccccc2)nn1 | – | – | – | – | – | –
7 | 33 | Active | – | COC(=O)[C@@H](NC(=O)[C@H](CCCCNC(=O)OCc1cn(C[C@H]2O[C@@H](n3cc(C)c(=O)[nH]c3=O)C[C@@H]2OC(C)=O)nn1)NC(=O)[C@H](Cc1ccccc1)NC(=O)OC(C)(C)C)C(C)C | 113 | 124 | – | 60 | 64 | 115
